Screens as filed in PubChem BioAssay.
Sampled rows, rich in hits. Any-hit rate of the full collection: about 2.9%.
Runt-SMMHC FRET – Runt domain-CBFb-SMMHC interaction inhibition; inhibition, % at 20 µM; 220,000 compounds, 0.74% hits; Cerulean-Runt/Venus-CBFb-SMMHC FRET ratio 530/480, 1 h; Q01196+Q13951;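 active means mean inhibition across duplicate retests at 20 µM reaching about 50%, limit read from the data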;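 further: inhibitors lower the FRET ratio by blocking Runt binding to CBFb-SMMHC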
KLK7 zymogen act – proKLK7 (human) activation, primary screen. P49862. purified proKLK7, EDANS-DABCYL substrate fluorescence; 100% is mature enzyme control, 0% vehicle. activation, % at 7 µM. 370,000 compounds, 0.9% hits. AID 652039;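 active means activation above the mean of all tested compounds plus 3 SD, computed per campaign excluding outliers beyond control limits, cut at about 13% in these data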
Runt-CBFb FRET – blocks binding of human RUNX1 Runt domain to CBFb. Cerulean-Runt/Venus-CBFb FRET ratio 530/480, 1 h. inhibition, % at 20 µM. 220,000 compounds, 0.46% hits;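 active means inhibition over about 50% at 20 µM in the single-dose screen, limit read from the data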
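Assay system: Cerulean-tagged RUNX1 Runt domain (FRET donor) fusion protein / Amount: 100 nM each of Venus-CBFb and Cerulean-Runt domain / Medium: Tris buffer pH 7.5 with salts and BSA / Also added: Venus-CBFb 100 nM / Schedule: 1 h complex formation plus 1 h compound treatment, room temperature / Signal: FRET fluorescence / Read-out: loss of energy transfer signal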
RanGTP-Impb inh – inhibitors of RanGTP-importin-beta interaction, primary screen, biochemical, FRET, CFP-Ran, YFP-importin-beta, homogeneous. cell-free CFP-Ran/YFP-importin-beta FRET ratio. inhibition, % (test concentration not listed). 300,000 compounds, 1.1% hits. AID 2216;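 active means more than half of the replicate wells show a fall in the fluorescence ratio signal beyond about 16%, limit read from the data, passing the limit was not always enough; inconclusive means exactly half of the replicate wells pass the set limit; inactive means fewer than half of replicates pass the limit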
Wee1 degr inh – human Wee1 degradation inhibition, primary screen | AID 1321 | HeLa Luc-Wee1K328M stability, luciferase luminescence; 100% = proteasome inhibitor MG132 effect | reporter increase, % at 5 µM | 220,000 compounds, 1.2% hits;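 active means activation above the mean of all tested compounds plus 3 SD, set per screening run, cut at about 8.8% in these data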;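 further: cells exposed to compound for 20 h before luminescence read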
Target sequence (P30291 whole entry K328M): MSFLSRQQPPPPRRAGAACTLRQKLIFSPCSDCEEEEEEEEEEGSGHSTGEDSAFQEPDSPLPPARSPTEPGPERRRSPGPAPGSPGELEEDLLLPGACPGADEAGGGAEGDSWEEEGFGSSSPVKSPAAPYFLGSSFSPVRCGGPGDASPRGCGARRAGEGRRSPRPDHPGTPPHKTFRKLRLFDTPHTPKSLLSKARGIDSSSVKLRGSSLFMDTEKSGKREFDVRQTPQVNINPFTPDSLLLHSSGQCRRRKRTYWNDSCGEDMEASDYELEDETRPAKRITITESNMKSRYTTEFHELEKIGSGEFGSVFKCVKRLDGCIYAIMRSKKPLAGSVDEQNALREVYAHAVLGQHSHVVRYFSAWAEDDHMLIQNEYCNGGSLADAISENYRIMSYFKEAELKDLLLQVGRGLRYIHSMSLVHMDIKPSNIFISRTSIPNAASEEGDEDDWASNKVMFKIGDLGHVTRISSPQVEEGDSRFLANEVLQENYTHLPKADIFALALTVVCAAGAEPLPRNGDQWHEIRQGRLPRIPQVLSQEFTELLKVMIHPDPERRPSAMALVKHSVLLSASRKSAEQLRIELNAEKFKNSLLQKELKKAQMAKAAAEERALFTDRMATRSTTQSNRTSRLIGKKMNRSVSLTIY
AI-2 QS mod – modulators of Vibrio harveyi AI-2 quorum sensing system | Vibrio harveyi JMH597 AI-2 luminescence/OD600 ratio, 9 h; active compounds read low; strain lacks LuxN and CqsS sensors; 0 = neutral-control median | activity change, % at 7.5 µM | 300,000 compounds, 0.4% hits | AID 2094; in the data active means activity change below about -75%, passing the limit was not always enough; inconclusive means no clear call, values can overlap the other calls;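 further: luminescence divided by OD600 gain over 9 h not by final OD600 alone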
Of the large screens only hits and unclear results are named; the others gave an inactive call.

Cc1ccccc1NC(=O)CCCN1C(=O)C2CC=CCC2C1=O (configuration not stated)	none (no result: Runt-SMMHC FRET, Runt-CBFb FRET, Wee1 degr inh)
CSc1ccc(C2C(C#N)=C(N)Oc3cc4c(cc32)OCO4)cc1 (configuration not stated)	RanGTP-Impb inh inconclusive
O=C(NC(NNc1ccc([N+](=O)[O-])cc1)(C(F)(F)F)C(F)(F)F)c1ccccc1Cl	RanGTP-Impb inh 23.1
Cc1nc(-c2ccccc2)sc1-c1ccn[nH]1	none
O=C(O)C1CCCC2CN3CCc4c([nH]c5ccccc45)C3C(O)C21 (configuration not stated)	RanGTP-Impb inh 30.0 (no result: Runt-SMMHC FRET, Runt-CBFb FRET, Wee1 degr inh)
Cc1ccccc1NN=Nc1nc2c([nH]1)c(=O)n(C)c(=O)n2C	Wee1 degr inh 12.0 (no result: RanGTP-Impb inh, AI-2 QS mod)
COc1ccc(C)cc1S(=O)(=O)NC(C)C(=O)Nc1ccc2c(c1)OCO2 (configuration not stated)	none (no result: Runt-SMMHC FRET, Runt-CBFb FRET, Wee1 degr inh, AI-2 QS mod)
O=c1oc2c3c4c(cc2c2c1CCC2)OCCN4CCC3	Runt-SMMHC FRET 52.7, Runt-CBFb FRET 83.0 (no result: RanGTP-Impb inh, AI-2 QS mod)
COc1ccccc1OCc1cc(-c2ccccc2)no1	none
CCn1ncc(Br)c1C(=O)Nc1ccc2c(c1)OCCO2	none
COc1cc2c(cc1OC)CN(CC(=O)Nc1ccc(F)cc1F)CC2	RanGTP-Impb inh 19.5 (no result: Runt-SMMHC FRET, Runt-CBFb FRET, Wee1 degr inh)
C=CCn1c(SCC(=O)N(C)CC(=O)Nc2ccc(C)cc2)nnc1-c1ccncc1	none (no result: Runt-SMMHC FRET, Runt-CBFb FRET, RanGTP-Impb inh, Wee1 degr inh, AI-2 QS mod)
CCOC(=O)c1c(Nc2ccccc2)sc(/C=C2\C=Nc3ccccc32)c1O	RanGTP-Impb inh 42.6 (no result: KLK7 zymogen act)
COc1cc2c(cc1OC)CN(CC(=O)Nc1cccc(C)c1)CC2	RanGTP-Impb inh 31.6
Cc1ccc2nc(Cl)c3nnnn3c2c1	AI-2 QS mod -86.2 (no result: KLK7 zymogen act)
O=[N+]([O-])c1cccc(NC(=S)N2CCOCC2)c1	RanGTP-Impb inh 68.4
Cc1nnc(SCC(=O)NCc2ccc3c(c2)OCO3)n1C	RanGTP-Impb inh inconclusive
CCOc1ccc(C2CC(c3cccc(Cl)c3)n3nc(N)nc3N2)cc1 (configuration not stated)	RanGTP-Impb inh 25.9
CCOC(=O)c1c(CN(C)C)n(-c2ccccc2)c2cc(Br)c(OC)cc12	none
CCOC(=O)C1=C(C)N(c2ccc(OC)cc2)C(=O)/C1=C\c1cccs1	none
CCOCCCNC(=S)N1CCCN(c2nc3cc(C)c(C)cc3cc2C#N)CC1	Runt-SMMHC FRET 51.5, RanGTP-Impb inh 58.5
O=C1C(=O)N(CCN2CCOCC2)C(c2ccccn2)/C1=C(/O)c1ccc(F)cc1 (configuration not stated)	RanGTP-Impb inh 19.1
Cc1nc(C(F)(F)F)ccc1C(=O)N1CCC1(C)C(=O)NS(C)(=O)=O (configuration not stated)	none (no result: Runt-SMMHC FRET, Runt-CBFb FRET, RanGTP-Impb inh, Wee1 degr inh, AI-2 QS mod)
CCCN(CCC)CC(O)Cn1cc(/C=C/C(=O)c2ccccc2)c2ccccc21 (configuration not stated)	RanGTP-Impb inh 28.8
O=C(O)C1=C[C@@H](c2csc3ccccc23)C[C@@H](OCCCCO)O1	none
O=C(C(=O)N1CCN(S(=O)(=O)c2ccccc2)CC1)c1cccc(C(F)(F)F)c1	none (no result: Runt-SMMHC FRET, Runt-CBFb FRET, RanGTP-Impb inh, Wee1 degr inh, AI-2 QS mod)
CCOC(=O)c1sc(N/N=C/c2cc(Br)c(O)c(OC)c2)nc1C	RanGTP-Impb inh 27.3 (no result: Runt-SMMHC FRET, Runt-CBFb FRET, Wee1 degr inh)
N#C/C(=C\c1ccc(O)c([N+](=O)[O-])c1)C(=O)NCc1ccccc1	none
COc1cc(/C=N/NC(=O)c2cccnc2)ccc1OCC(=O)Nc1ccccc1Cl	none
COc1ccc(/C=C(/C#N)C(=O)Nc2cccnc2)cc1OC	none
CN1CCCCC(NC(=O)c2ccc(F)cc2)C1=O (configuration not stated)	none (no result: Runt-SMMHC FRET, Runt-CBFb FRET, RanGTP-Impb inh, Wee1 degr inh, AI-2 QS mod)
Cc1ccc(S(=O)(=O)C=CS(=O)(=O)c2ccc(C)cc2)cc1	none (no result: Runt-SMMHC FRET, Runt-CBFb FRET, RanGTP-Impb inh, Wee1 degr inh, AI-2 QS mod)
CCc1ccc(-c2cc(C(F)(F)F)n3nc(C(=O)Nc4c(C)nn(Cc5ccc(F)cc5)c4C)cc3n2)s1	RanGTP-Impb inh 58.4
N#Cc1ccc(CSC2=NCCN2)cc1	Wee1 degr inh 9.8
CC(C)Cn1nc(NC(=O)c2cccs2)c2cc3ccccc3nc21	Runt-SMMHC FRET 56.8, RanGTP-Impb inh 63.9
CC1(C)C(=O)Nc2ccccc2N1C(=O)COC(=O)CNS(=O)(=O)c1ccc(Br)cc1Cl	none (no result: Runt-SMMHC FRET, Runt-CBFb FRET, RanGTP-Impb inh, Wee1 degr inh, AI-2 QS mod)
